A short description of data set [1]: Inhibition of wild-type full-length HCV genotype 1a NS3 protease using Ac-DED(Edans)EEAbu-psi-[COO]ASK(Dabcyl)-NH2 as substrate by FRET assay. More on the design: species or system Hepatitis C virus subtype 1a. An outline of the steps:
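Full-length HCV NS3 (protease-helicase/NTPase), genotype 1a wild type, FRET protease assay. 1 nM enzyme preincubated 10 min at 30 °C in 50 mM HEPES pH 7.5 with 10 mM DTT. Inhibition taken from measured initial velocities, corrected for each compound's auto-fluorescence. That correction used the ratio of fluorescence with and without compound, measured at every tested concentration.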

Data set [2] is described as follows: Cytotoxicity against human HuH7 cells. The format is cell-based, Huh-7.
Another data set relates to Hepatitis C virus. Kind of data set: Antiviral activity against HCV infected in human HuH7 cells by cell based replicon assay. The format is functional, organism-based, Hepacivirus hominis. The settings on record: Huh-7. The gist of the method: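 HCV replicon cell assay; EC50 given as the mean of two experiments.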
In general terms: A replicon is a self-replicating genome or part of one, used to study replication in cells.

In ChEMBL document CHEMBL3797198, “Discovery of pyrazinone based compounds that potently inhibit the drug-resistant enzyme variant R155K of the hepatitis C virus NS3 protease” (Bioorg Med Chem, 2016) one finds Ki, CC50 and EC50 data, which are given here for 25 compounds.

What is called Ki is a measure of affinity in units of concentration, obtained from inhibition or displacement. The CC50 is the concentration that lowers cell viability or growth by half. Usually EC50 stands for the midpoint of the concentration-response curve. A low value points to a more potent agent.

For `CC(C)(C)NC(=O)Nc1nc(Cl)c(Cc2cccc3ccccc23)n(CC(=O)Nc2cccc(S(=O)(=O)NC(=O)c3ccc(C(F)(F)F)cc3)c2)c1=O`, in data set [1], the Ki worked out at 190 nM. Compound `COC(=O)c1ccccc1NC(=O)Cn1c(CCC2CCCCC2)c(Cl)nc(NC(=O)NC(C)(C)C)c1=O` gave an inhibitory constant (Ki) in data set [1] of 120 nM. This compound gave a CC50 in data set [2] of more than 100000 nM. Further, the concentration for a half-maximal effect (EC50) in the data set with Hepatitis C virus turned out to be 22000 nM.

`CC(C)(C)NC(=O)Nc1nc(Cl)c(CCC2CCCCC2)n(CC(=O)Nc2ccccc2C(=O)NS(=O)(=O)c2ccccc2C(F)(F)F)c1=O` registered a Ki in data set [1] of 130 nM. Same read-out and setting: the same measure for `CC(C)(C)NC(=O)Nc1nc(Cl)c(CCC2CCCCC2)n(CC(=O)NC2(C(=O)NS(=O)(=O)c3ccc(C(F)(F)F)cc3)CC(OCc3ccccc3)C2)c1=O` (centres undefined): 70 nM.

Take `CC(C)(C)NC(=O)Nc1nc(Cl)c(CCC2CCCCC2)n(CC(=O)Nc2cc(C(=O)NS(=O)(=O)c3ccc(C(F)(F)F)cc3)cc(C(F)(F)F)c2)c1=O`: the Ki in data set [1] stood at 100 nM. On the same count and under the same terms, the same measure for `CC(C)(C)NC(=O)Nc1nc(Cl)c(CCC2CCCCC2)n(CC(=O)Nc2ccc(C(=O)NS(=O)(=O)c3ccc(C(F)(F)F)cc3)cc2)c1=O`: 260 nM. Still for that read-out and setting: the same measure for `CC(C)(C)NC(=O)Nc1nc(Cl)c(Cc2cccc3ccccc23)n(CC(=O)Nc2ccc(S(=O)(=O)NC(=O)c3ccc(C(F)(F)F)cc3)cc2)c1=O`: 170 nM. In the case of `CN(C(=O)c1ccccc1NC(=O)Cn1c(CCC2CCCCC2)c(Cl)nc(NC(=O)NC(C)(C)C)c1=O)S(=O)(=O)c1ccc(C(F)(F)F)cc1`, the Ki in data set [1] is 260 nM. Same read-out and setting: the figure for `CC[C@H](C)[C@H](NC(=O)[C@H](CC(C)C)NC(=O)C(CC(C(=O)O)C(=O)O)NC(=O)[C@H](CC(=O)O)NC(C)=O)C(=O)N[C@@H](CC1CCCCC1)C(=O)N[C@@H](CS)C(=O)O` (single isomer, unassigned) is 91 nM; for `C=Cc1ccc(C(=O)NS(=O)(=O)c2ccc(C(F)(F)F)cc2)c(NC(=O)Cn2c(CCC3CCCCC3)c(Cl)nc(NC(=O)NC(C)(C)C)c2=O)c1` it is 120 nM. With `CC(C)(C)NC(=O)Nc1nc(Cl)c(Cc2ccccc2)n(CC(=O)NC2(C(=O)NS(=O)(=O)c3ccc(C(F)(F)F)cc3)CC(OCc3ccccc3)C2)c1=O` (centres undefined), affinity in data set [1] was put at a Ki of 150 nM. For `CC(C)(C)NC(=O)Nc1nc(Cl)c(CCC2CCCCC2)n(CC(=O)Nc2cc(Br)ccc2C(=O)NS(=O)(=O)c2ccc(C(F)(F)F)cc2)c1=O`, in data set [1], the affinity corresponds to a Ki of 150 nM. Same read-out and setting: the figure for `CC(C)(C)NC(=O)Nc1nc(Cl)c(CCC2CCCCC2)n(CC(=O)Nc2cc(-c3cncnc3)ccc2C(=O)NS(=O)(=O)c2ccc(C(F)(F)F)cc2)c1=O` is 120 nM.

In data set [1], `CC(C)(C)NC(=O)Nc1nc(Cl)c(CCC2CCCCC2)n(CC(=O)Nc2cccc(C(=O)NS(=O)(=O)c3ccc(C(F)(F)F)cc3)c2)c1=O` yielded a Ki of 170 nM. Take `CCCC(NC(=O)[C@@H]1[C@H]2CCC[C@H]2CN1C(=O)[C@@H](NC(=O)[C@@H](NC(=O)c1cnccn1)C1CCCCC1)C(C)(C)C)C(=O)C(=O)NC1CC1` (some centres undefined): in data set [1], the affinity, expressed as Ki, was 15 nM. In data set [2], the CC50 is more than 1000 nM. Moreover, the EC50 with Hepatitis C virus turned out to be 650 nM. For the compound `CC(C)(C)NC(=O)Nc1nc(Cl)c(CCC2CCCCC2)n(CC(=O)Nc2ccc(CC(=O)NS(=O)(=O)c3ccc(C(F)(F)F)cc3)cc2)c1=O`, in data set [1], affinity was put at a Ki of 140 nM. With `CC(C)(C)NC(=O)Nc1nc(Cl)c(CCC2CCCCC2)n(CC(=O)Nc2ccccc2C(=O)NS(=O)(=O)c2cccc(C(F)(F)F)c2)c1=O`, the affinity in data set [1] corresponds to a Ki of 230 nM.

`CC(C)(C)NC(=O)Nc1nc(Cl)c(CCc2ccccc2)n(CC(=O)Nc2ccccc2S(=O)(=O)NC(=O)c2ccc(C(F)(F)F)cc2)c1=O` gave an inhibition constant Ki in data set [1] of 170 nM. Still for that read-out and setting: the figure for `CC(C)(C)NC(=O)Nc1nc(Cl)c(Cc2cccc3ccccc23)n(CC(=O)Nc2ccccc2S(=O)(=O)NC(=O)c2ccc(C(F)(F)F)cc2)c1=O` is 180 nM; for `Cc1ccc(S(=O)(=O)NC(=O)c2ccccc2NC(=O)Cn2c(CCC3CCCCC3)c(Cl)nc(NC(=O)NC(C)(C)C)c2=O)cc1` it is 120 nM. `CC(C)(C)NC(=O)Nc1nc(Cl)c(CCC2CCCCC2)n(CC(=O)Nc2cc(F)ccc2C(=O)NS(=O)(=O)c2ccc(C(F)(F)F)cc2)c1=O` displayed a Ki in data set [1] of 110 nM. Also, in data set [2], the CC50 turned out to be 38000 nM. The compound further returned an EC50 with Hepatitis C virus of 7300 nM. As to `CC(C)(C)OC(=O)N[C@H]1CCCCC/C=C\[C@@H]2C[C@@]2(C(=O)NS(=O)(=O)C2CC2)NC(=O)[C@@H]2C[C@@H](OC(=O)N3Cc4cccc(F)c4C3)CN2C1=O` [DANOPREVIR], the CC50 in data set [2] is more than 1000 nM. For the same compound, the EC50 in the data set on Hepatitis C virus came out at 11 nM. Consider `CC(C)(C)NC(=O)Nc1nc(Cl)c(CCC2CCCCC2)n(CC(=O)Nc2ccccc2C(=O)O)c1=O`, for which the inhibition constant (Ki) in data set [1] was 120 nM. Also, in data set [2], the half-maximal cytotoxic concentration (CC50) is more than 100000 nM. In the data set with Hepatitis C virus, the half-maximal effective concentration (EC50) stood at 49000 nM. The compound `CC(C)(C)NC(=O)Nc1ncc(Cc2ccccc2)n(CC(=O)NC2(C(=O)NS(=O)(=O)c3ccc(C(F)(F)F)cc3)CC(O)C2)c1=O` (centres undefined) gave an inhibition constant (Ki) in data set [1] of 450 nM. Take `CC(C)(C)NC(=O)Nc1nc(Cl)c(Cc2ccccc2)n(CC(=O)O)c1=O`: the inhibition constant (Ki) in data set [1] was more than 10000 nM.
